Test results as given in ChEMBL document CHEMBL2086331, “Novel triazolopyridylbenzamides as potent and selective p38α inhibitors” (Bioorg Med Chem Lett, 2012).
Values belong to the compound of their own block, whether it stands above or below them.

Tests used:
Blood = assay: Inhibition of LPS-induced TNFalpha production in human whole blood; type: functional, tissue-based
[1] = Stability in human hepatic microsomes assessed as compound turnover at 5 uM incubated for 30 mins in presence of NADPH; type: ADME; settings: liver microsomes, read-out: Drug degradation
In short: (§1)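 Rat or human hepatic microsomes (1 mg/mL) with NADPH, test compound 5 µM, 30 min at 37 °C; readout is % turnover of parent.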

Cytochrome P450 2C9 = Cytochrome P450 2C9 (Homo sapiens, UniProt P11712); assay: Inhibition of CYP2C9 at < 25 uM; type: ADME
Cytochrome P450 2D6 = Cytochrome P450 2D6 (Homo sapiens, UniProt P10635); assay: Inhibition of CYP2D6 at < 25 uM; type: ADME
[2] = Clearance in beagle dog at 1 mg/kg, iv; type: ADME, organism-based, Canis lupus familiaris; design: dose 1 mg/kg, route intravenous; settings: in vivo
In short: (§2)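 Beagle dogs dosed 1 mg/kg iv or 1 mg/kg po; pharmacokinetic parameters reported as mean values of n = 2 animals.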

[3] = AUC in Wistar rat at 1 mg/kg, iv; type: ADME, organism-based; design: dose 1 mg/kg, route intravenous; settings: plasma
In short: (§3)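 Wistar rats, single dose either iv 1 mg/kg in 40% PEG + 0.4% HCl 1 N, or oral 10 mg/kg in 0.5% methylcellulose + 0.1% Tween 80; plasma PK parameters reported as mean values (n = 2).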

[4] = Clearance in Wistar rat at 1 mg/kg, iv; type: ADME, organism-based; design: dose 1 mg/kg, route intravenous; settings: in vivo; in short: as §3
[5] = Oral bioavailability in beagle dog at 1 mg/kg; type: ADME, organism-based, Canis lupus familiaris; settings: in vivo; in short: as §2
[6] = Protein binding in human plasma; type: ADME, cell-free; settings: read-out: PPB (converted)
[7] = Protein binding in rat plasma; type: ADME, cell-free; settings: read-out: PPB (converted)
[8] = AUC in Wistar rat at 10 mg/kg, po; type: ADME, organism-based; design: dose 10 mg/kg, route oral; settings: plasma; in short: as §3
[9] = Passive permeability from basolateral to apical side in human Caco2 cells at 12.5 uM; type: ADME, cell-based; settings: Caco-2, read-out: permeability
In short: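 Caco-2 monolayer, test compound 12.5 µM; passive apparent permeability measured in both AB and BA directions, reported in 10^-6 cm/s.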

Cytochrome P450 1A2 = target: T1, Cytochrome P450 1A2 (Homo sapiens, UniProt P05177); assay: Inhibition of CYP1A2 at < 25 uM; type: ADME
T1 sequence (P05177 whole entry): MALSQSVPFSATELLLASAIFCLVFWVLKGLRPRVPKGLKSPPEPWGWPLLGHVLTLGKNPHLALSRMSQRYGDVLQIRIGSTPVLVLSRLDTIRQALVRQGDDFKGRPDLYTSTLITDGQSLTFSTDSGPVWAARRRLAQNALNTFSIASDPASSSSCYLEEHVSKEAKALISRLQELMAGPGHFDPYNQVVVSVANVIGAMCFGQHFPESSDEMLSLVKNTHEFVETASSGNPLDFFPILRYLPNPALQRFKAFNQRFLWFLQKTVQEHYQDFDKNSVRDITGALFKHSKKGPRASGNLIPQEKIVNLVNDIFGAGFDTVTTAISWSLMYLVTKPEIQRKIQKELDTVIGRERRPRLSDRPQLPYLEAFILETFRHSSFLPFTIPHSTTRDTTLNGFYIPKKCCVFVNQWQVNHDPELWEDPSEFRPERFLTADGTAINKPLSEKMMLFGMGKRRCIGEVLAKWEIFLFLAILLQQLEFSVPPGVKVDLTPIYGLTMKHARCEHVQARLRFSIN

[10] = Half life in beagle dog at 1 mg/kg, iv; type: ADME, organism-based, Canis lupus familiaris; design: dose 1 mg/kg, route intravenous; settings: in vivo; in short: as §2
[11] = Stability in rat hepatic microsomes assessed as compound turnover at 5 uM incubated for 30 mins in presence of NADPH; type: ADME; settings: liver microsomes, read-out: Drug degradation; in short: as §1
[12] = Cmax in beagle dog at 1 mg/kg, po; type: ADME, organism-based, Canis lupus familiaris; design: dose 1 mg/kg, route oral; settings: in vivo; in short: as §2
[13] = AUC in beagle dog at 1 mg/kg, po; type: ADME, organism-based, Canis lupus familiaris; design: dose 1 mg/kg, route oral; settings: plasma; in short: as §2
CHO [14] = assay: Cytotoxicity against CHO cells at 200 uM; type: cell-based, Cricetulus griseus; settings: chinese hamster
Rattus norvegicus [15] = assay: Inhibition of TNFalpha release in rat LPS-induced endotoxemia model dosed orally 1 hr prior to LPS challenge and measured 1.5 hrs post LPS challenge; type: functional; settings: po
In short: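 Rats given compound orally 1 h before LPS challenge to induce endotoxemia; plasma TNFα quantified 1.5 h after LPS, at peak TNF production.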

[16] = AUC in beagle dog at 1 mg/kg, iv; type: ADME, organism-based, Canis lupus familiaris; design: dose 1 mg/kg, route intravenous; settings: plasma; in short: as §2
Cytochrome P450 3A4 = Cytochrome P450 3A4 (Homo sapiens, UniProt P08684); assay: Inhibition of CYP3A4 at < 25 uM; type: ADME
[17] = target: RAF proto-oncogene serine/threonine-protein kinase (Homo sapiens, UniProt P04049); assay: Inhibition of c-Raf
[18] = Volume of distribution at steady state in Wistar rat at 1 mg/kg, iv; type: ADME, organism-based; design: dose 1 mg/kg, route intravenous; settings: in vivo, read-out: Vdss; in short: as §3
in vitro = settings: human, Caco-2
[19] = Volume of distribution at steady state in beagle dog at 1 mg/kg, iv; type: ADME, organism-based, Canis lupus familiaris; design: dose 1 mg/kg, route intravenous; settings: in vivo, read-out: Vdss; in short: as §2
[20] = Cmax in Wistar rat at 10 mg/kg, po; type: ADME, organism-based; design: dose 10 mg/kg, route oral; settings: in vivo; in short: as §3
Rattus norvegicus [21] = assay: Antiarthritic effect in rat adjuvant-induced arthritis model assessed as inhibition of right paw edema at 3 mg/kg, po dosed daily during last 10 days of test; type: functional; settings: 240 h
In short: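 Arthritis induced by complete Freund's adjuvant injected into left hind paw; oral compound daily over final 10 days of protocol; right (non-injected) paw volume monitored, result as % inhibition of oedema.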

CHO [22] = assay: Toxicity against CHO cells; type: cell-based, Cricetulus griseus; settings: chinese hamster
[23] = Oral bioavailability in Wistar rat at 10 mg/kg; type: ADME, organism-based; settings: in vivo; in short: as §3
[24] = Half life in Wistar rat at 1 mg/kg, iv; type: ADME, organism-based; design: dose 1 mg/kg, route intravenous; settings: in vivo; in short: as §3
Cytochrome P450 2C19 = Cytochrome P450 2C19 (Homo sapiens, UniProt P33261); assay: Inhibition of CYP2C19 at < 25 uM; type: ADME
Cytochrome P450 2C19, sequence (P33261 whole entry): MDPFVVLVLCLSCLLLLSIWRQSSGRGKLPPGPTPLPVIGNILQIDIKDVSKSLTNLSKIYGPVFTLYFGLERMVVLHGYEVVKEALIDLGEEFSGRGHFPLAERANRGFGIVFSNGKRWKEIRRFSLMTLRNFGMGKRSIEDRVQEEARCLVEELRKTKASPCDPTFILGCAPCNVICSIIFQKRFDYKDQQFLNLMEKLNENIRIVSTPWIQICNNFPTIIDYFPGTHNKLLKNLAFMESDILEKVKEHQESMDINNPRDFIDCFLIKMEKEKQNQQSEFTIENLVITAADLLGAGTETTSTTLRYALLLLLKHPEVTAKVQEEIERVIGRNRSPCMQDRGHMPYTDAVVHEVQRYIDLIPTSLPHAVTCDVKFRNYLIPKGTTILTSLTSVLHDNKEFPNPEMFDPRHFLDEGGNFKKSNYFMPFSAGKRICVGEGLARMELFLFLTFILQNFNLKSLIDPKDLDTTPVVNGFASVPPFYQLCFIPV

Cytochrome P450 3A4, sequence (P08684 whole entry): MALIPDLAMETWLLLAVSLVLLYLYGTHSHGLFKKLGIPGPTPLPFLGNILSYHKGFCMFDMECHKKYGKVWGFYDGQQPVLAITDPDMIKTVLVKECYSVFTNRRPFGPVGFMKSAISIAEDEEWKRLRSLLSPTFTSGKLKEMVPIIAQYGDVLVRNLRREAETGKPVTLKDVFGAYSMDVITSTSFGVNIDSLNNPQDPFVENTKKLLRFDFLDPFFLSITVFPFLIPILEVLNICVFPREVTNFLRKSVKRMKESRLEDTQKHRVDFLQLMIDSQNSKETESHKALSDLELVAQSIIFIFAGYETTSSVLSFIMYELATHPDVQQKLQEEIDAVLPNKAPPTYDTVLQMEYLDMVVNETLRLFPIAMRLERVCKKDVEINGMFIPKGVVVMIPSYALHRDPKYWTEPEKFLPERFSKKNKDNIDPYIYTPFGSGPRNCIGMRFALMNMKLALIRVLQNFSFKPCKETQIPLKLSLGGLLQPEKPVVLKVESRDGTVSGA
Cytochrome P450 2C9, sequence (P11712 whole entry): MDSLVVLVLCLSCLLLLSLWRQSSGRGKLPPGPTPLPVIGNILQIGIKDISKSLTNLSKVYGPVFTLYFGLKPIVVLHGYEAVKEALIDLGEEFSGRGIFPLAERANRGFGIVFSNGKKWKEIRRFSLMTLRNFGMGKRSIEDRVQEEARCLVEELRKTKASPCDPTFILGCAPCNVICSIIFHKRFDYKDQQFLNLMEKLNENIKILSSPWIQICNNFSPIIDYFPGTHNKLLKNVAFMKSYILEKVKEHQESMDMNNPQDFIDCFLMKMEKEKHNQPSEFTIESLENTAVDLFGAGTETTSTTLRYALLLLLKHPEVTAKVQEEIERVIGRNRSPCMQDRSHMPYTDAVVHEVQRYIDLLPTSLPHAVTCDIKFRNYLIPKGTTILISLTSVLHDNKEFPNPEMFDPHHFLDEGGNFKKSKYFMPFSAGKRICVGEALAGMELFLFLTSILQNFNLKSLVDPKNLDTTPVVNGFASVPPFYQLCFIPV
RAF proto-oncogene serine/threonine-protein kinase, sequence (P04049 whole entry): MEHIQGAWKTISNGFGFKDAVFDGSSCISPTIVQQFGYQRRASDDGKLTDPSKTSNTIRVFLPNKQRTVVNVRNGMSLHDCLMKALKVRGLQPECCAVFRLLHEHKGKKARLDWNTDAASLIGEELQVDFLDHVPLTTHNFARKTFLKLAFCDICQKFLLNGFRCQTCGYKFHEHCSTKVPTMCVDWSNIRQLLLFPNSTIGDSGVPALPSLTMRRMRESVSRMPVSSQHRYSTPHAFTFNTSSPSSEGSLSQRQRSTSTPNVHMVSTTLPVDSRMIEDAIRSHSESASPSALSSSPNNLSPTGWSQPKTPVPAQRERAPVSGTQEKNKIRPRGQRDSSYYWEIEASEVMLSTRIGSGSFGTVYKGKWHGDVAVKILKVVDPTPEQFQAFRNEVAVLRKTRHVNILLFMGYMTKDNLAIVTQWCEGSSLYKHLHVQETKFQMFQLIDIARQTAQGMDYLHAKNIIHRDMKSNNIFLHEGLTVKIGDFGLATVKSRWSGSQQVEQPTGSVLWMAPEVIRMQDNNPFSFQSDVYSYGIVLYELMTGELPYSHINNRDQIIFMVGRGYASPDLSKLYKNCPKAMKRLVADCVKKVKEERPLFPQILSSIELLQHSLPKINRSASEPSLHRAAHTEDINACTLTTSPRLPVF
Cytochrome P450 2D6, sequence (P10635 whole entry): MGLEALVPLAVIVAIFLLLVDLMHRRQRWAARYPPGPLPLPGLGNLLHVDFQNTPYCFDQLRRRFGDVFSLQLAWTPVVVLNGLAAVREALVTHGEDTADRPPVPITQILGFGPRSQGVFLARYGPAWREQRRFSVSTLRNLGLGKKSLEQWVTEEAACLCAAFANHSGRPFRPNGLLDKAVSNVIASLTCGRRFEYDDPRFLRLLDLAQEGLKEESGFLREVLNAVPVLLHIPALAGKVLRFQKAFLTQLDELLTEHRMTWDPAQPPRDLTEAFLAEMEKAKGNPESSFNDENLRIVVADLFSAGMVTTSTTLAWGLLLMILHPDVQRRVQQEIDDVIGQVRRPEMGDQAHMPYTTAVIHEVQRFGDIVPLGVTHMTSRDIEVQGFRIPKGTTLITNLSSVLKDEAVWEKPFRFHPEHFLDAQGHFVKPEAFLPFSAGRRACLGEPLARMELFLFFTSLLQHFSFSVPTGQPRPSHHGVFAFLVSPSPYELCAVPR

Structure (SMILES): Cc1c(F)cc(C(=O)NC2CC2)cc1-c1ccn2c(C(C)(C)N)nnc2c1
IC50 (Blood): 177 nM

Structure (SMILES): Cc1ccc(C(=O)NC2CC2)cc1-c1ccn2c(C(C)(C)C)nnc2c1
metabolised at 0.5 h, 5 µM [1]: < 5%
inhibition (INH) (Cytochrome P450 2C9): Not Active
inhibition (INH) (Cytochrome P450 2D6): Not Active
clearance [2]: 9.9 mL/min/kg
AUC [3]: 2120 ng·h/mL
clearance [4]: 7.8 mL/min/kg
bioavailability [5]: 75%
fraction unbound [6]: 0.42
fraction unbound [7]: 0.39
AUC [8]: 19400 ng·h/mL
Papp B→A at 12.5 µM [9]: 18 ×10⁻⁶ cm/s
inhibition (INH) (Cytochrome P450 1A2): Not Active
half-life [10]: 2.5 h
metabolised at 0.5 h, 5 µM [11]: < 5%
Cmax [12]: 215 ng/mL
AUC [13]: 1260 ng·h/mL
Activity (CHO [14]): 50%
ED50 (Rattus norvegicus [15]): 0.26 mg/kg
AUC [16]: 1690 ng·h/mL
inhibition (INH) (Cytochrome P450 3A4): Not Active
IC50 [17]: 3200 nM
Vd [18]: 2 L/kg
Papp A→B at 12.5 µM (in vitro): 15 ×10⁻⁶ cm/s
IC50 (Blood): 30 nM
Vd [19]: 1.7 L/kg
Cmax [20]: 2600 ng/mL
inhibition in vivo at 3 mg/kg (Rattus norvegicus [21]): 60%
Activity (CHO [22]): Non-toxic
bioavailability [23]: 93%
half-life [24]: 3.4 h
inhibition (INH) (Cytochrome P450 2C19): Not Active

Structure (SMILES): Cc1c(F)cc(C(=O)NC2CC2)cc1-c1ccn2c(C3CC3)nnc2c1
IC50 (Blood): 213 nM

Structure (SMILES): Cc1ccc(C(=O)NC2CC2)cc1-c1ccn2c(-c3ccccc3Cl)nnc2c1
IC50 (Blood): 20 nM

Structure (SMILES): Cc1ccc(C(=O)NC2CC2)cc1-c1ccn2c(-c3ccncc3Cl)nnc2c1
IC50 (Blood): 305 nM

The remaining lines, values ahead:

IC50 (Blood): 257 nM
Structure (SMILES): COC(C)c1nnc2cc(-c3cc(C(=O)NC4CC4)cc(F)c3C)ccn12 (stereo not drawn)

IC50 (Blood): 467 nM
Structure (SMILES): Cc1c(F)cc(C(=O)NC2CC2)cc1-c1c(F)cn2c(C(C)C)nnc2c1F

IC50 (Blood): 115 nM
Structure (SMILES): Cc1c(F)cc(C(=O)NC2CC2)cc1-c1ccn2c(C(C)C)nnc2c1
